HEK293 NFkB inh – inhibitors of the PMA/ionomycin-induced NF-kB reporter in HEK293 cells | 0.21% of 62,000 active | AID 465 | HEK-293 NF-kB luciferase reporter, luminescence | inhibition, % at 3 µM;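 active means inhibition above the mean of all tested compounds plus 3 SD, cut at about 40% in these data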;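 further: 0% = stimulated DMSO wells and 100% = 10 µM reference inhibitor 5653914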
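Signal: luciferase luminescence; Material: HEK-293 cells with stable firefly luciferase reporter driven by four HIV NF-kB elements; Probe or stimulus: PMA with ionomycin; Replication: tested once; Times: 1 h compound pretreatment, then 16 h stimulation at 37 °C, 5% CO2; Benchmarks: DMSO and 10 µM reference inhibitor; Evaluation: per-plate % inhibition versus controls.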
M1 agonist – activates the M1 muscarinic receptor. CHO-M1 cells, Fluo-4 calcium fluorescence, agonist mode; active compounds read high. B-score at 10 µM. 3% of 64,000 active;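 active means fluorescence rise, raw or as B-score row- and column-corrected plate score, outside the 99.7% band of its plate's samples, either direction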
M1 antag – M1 muscarinic receptor (rat) antagonism | CHO-M1 cells, Fluo-4 calcium, ACh EC80 antagonist mode; active compounds read low | AID 628 | B-score at 10 µM | 3.4% of 64,000 active | P08482;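 active means calcium fluorescence response, raw or row-and-column corrected B-score, differing from the plate sample mean either way at a set confidence level, mostly lower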
Target sequence (P08482 whole entry, looked up): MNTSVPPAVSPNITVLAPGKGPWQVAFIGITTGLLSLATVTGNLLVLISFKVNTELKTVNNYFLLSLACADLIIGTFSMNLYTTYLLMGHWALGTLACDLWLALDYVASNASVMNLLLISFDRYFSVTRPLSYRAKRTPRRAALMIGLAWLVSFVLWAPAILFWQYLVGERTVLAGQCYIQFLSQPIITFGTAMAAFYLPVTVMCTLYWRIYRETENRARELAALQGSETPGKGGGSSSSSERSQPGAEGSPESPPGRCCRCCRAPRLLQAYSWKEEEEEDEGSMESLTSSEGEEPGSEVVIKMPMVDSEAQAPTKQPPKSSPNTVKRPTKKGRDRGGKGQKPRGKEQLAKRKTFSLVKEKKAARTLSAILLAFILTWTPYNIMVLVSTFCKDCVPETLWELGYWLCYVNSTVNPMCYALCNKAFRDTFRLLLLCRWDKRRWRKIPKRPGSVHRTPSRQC
D1 mod – allosterically modulates the human D1 dopamine receptor. HEK293 D1, CRE-luciferase, dopamine EC30 potentiation; actives deviate in either direction. B-score at 10 µM. 5.9% of 58,000 active;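 active means luminescence count or its row- and column-corrected plate score outside the 99.7% band of the plate's sample wells, on either side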
Jurkat viability – cytotoxicity toward Jurkat cells. Jurkat E6.1 viability, ATP luminescence, 48 h. inhibition, % at 4 µM. 1.2% of 56,000 active. AID 463;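 active means inhibition above the mean inhibition of all tested compounds plus 3 SD, cut at about 28% in these data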
mHtt clearance – compounds clearing mutant huntingtin protein | 0.42% of 47,000 active | AID 853 | inhibition, % at 1.5 µM | HeLa Exon1htt(103Q)mCFP, aggregate imaging; zero = plate's median compound well;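 active means inhibition of aggregate fluorescence above about 70%, also judged a hit by eye on the cell image, limit read from the data, passing the limit was not always enough; inconclusive means no rule stated for this call; inactive means not judged a hit on image review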;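 further: cells exposed to compound for three days before fixation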
D1 PAM confirm – confirmation of human D1 dopamine receptor allosteric modulators; AID 642; HEK293 D1 CRE-luciferase, dopamine EC30 potentiation; active compounds read high; shares compounds with D1 mod; luminescence at 10 µM; 88% of 2,200 active;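 active means luminescence in either of two replicates above the same-plate mean plus 3 SD of the low-dose dopamine control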
D1 ag no DA – secondary test of D1 modulators: activity without dopamine; HEK293 D1 CRE-luciferase, luminescence, no dopamine; active compounds read high; AID 646; luminescence at 10 µM; 0.8% of 1,900 active; shares compounds with D1 mod; in the data active means luminescence above about 3900
Isoprot counter – counter-screen for D1 modulators: isoproterenol response in HEK293 cells; shares compounds with D1 mod; HEK293 D1 CRE-luciferase, isoproterenol EC30 counter-screen; active compounds read high; luminescence at 10 µM; 63% of 2,200 active; AID 647;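 active means luminescence in either replicate above plate mean of wells with a partly effective reference agonist dose plus 3 SD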;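 further: isoproterenol raises cAMP through native beta-adrenoceptor Gs so signal bypasses D1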
An asterisk follows results filed as active; u = inconclusive; x = no result given. Sampled rows, rich in hits. Any-hit rate of the full collection: about 9.5%.

SMILES	HEK293 NFkB inh	M1 agonist	M1 antag	D1 mod	Jurkat viability	mHtt clearance	D1 PAM confirm	D1 ag no DA	Isoprot counter
O=C(c1cncc(Br)c1)N1CCCc2ccccc21	x	0.33	0.28	1.2	x	54	x	x	x
Cc1ccc(C2=N/C(=C/c3cccs3)C(=O)N2Nc2ccccc2)cc1	x	x	x	x	x	39	x	x	x
CCOCCCn1c(=NC(=O)c2cccnc2)c(C(=O)OCC)cc2c(=O)n3ccccc3nc21	17	1.3	-0.55	3.3*	-7	17	10440*	1560	3780*
Clc1ccc(Cn2ncc3c(N4CCCC4)ncnc32)cc1	12	x	x	4.7*	-2	5	13228*	1420	5324*
Cc1ccc(N(CC(=O)NCc2ccc(F)cc2)S(=O)(=O)c2cccs2)cc1	x	x	x	x	x	-8	x	x	x
O=C(CSc1cn(CCNC(=O)c2ccc3ccccc3c2)c2ccccc12)NCc1ccco1	x	x	x	x	x	-47	x	x	x
CNc1nc(SCc2ccccc2)nc(N2CCOCC2)n1	15	0.15	-0.076	11*	-1	4	24896*	1672	7984*
COc1ccc(N2CCCn3c2nc2c3c(=O)n(Cc3ccc(F)cc3)c(=O)n2C)c(OC)c1	5	0.14	-0.032	-0.38	6	x	x	x	x
CCCc1nc(NCc2ccncc2)c2nnn(Cc3ccccc3F)c2n1	20	-0.036	-0.59	6.9*	7	x	7368*	1464	3136
Cc1ccc(-n2nc3c(c2NC(=O)c2c(-c4ccccc4Cl)noc2C)CSC3)cc1	0	1.5	-0.08	4.6*	4	-17	4636	1496	2444
CC(Sc1nc(N(C)C)nc(N2CCOCC2)n1)C(=O)Nc1ccccc1 (stereo unspecified)	5	-0.24	0.14	4.8*	7	-84	9356*	1600	3700*
O=C(NC(Cc1ccccc1)C(=O)OCC(=O)N1CCc2ccccc21)c1ccco1 (stereo unspecified)	26	2.1	-1.5	3.1*	4	x	5596	1648	2496
CCOC(=O)CC(N)c1ccc2c(c1)OCO2 (stereo unspecified)	16	0.11	0.79	x	0	-16	x	x	x
COc1ccc(OC)c(C2=NOC(C(=O)N3CCCc4ccccc43)C2)c1 (stereo unspecified)	x	x	x	x	x	15	x	x	x
Cn1c(=O)c2c(nc(SCC(=O)N3CCc4ccccc43)n2Cc2ccc(F)cc2)n(C)c1=O	x	x	x	x	x	-107	x	x	x
O=C(Nc1cc(C(F)(F)F)ccc1Cl)C1CCN(c2nnc(-n3cccc3)s2)CC1	7	-0.23	0.24	-1.4	-1	x	x	x	x
c1ccc(-n2ncc3c2ncn2nnnc32)cc1	11	0.11	-0.075	0.39	-1	19	x	x	x
COC(=O)CSc1nc2c(c(=O)[nH]c(=O)n2C)n1CCC(C)C	11	0.46	0.54	5.2*	-2	-71	12872*	1692	3720*
Cc1[nH]nc2nc3c(c(OC(=O)c4ccccc4)c12)c(=O)n(C)c(=O)n3C	1	-0.61	-0.55	x	10	x	x	x	x
COCCn1c(CN2CCN(c3ccc(OC)cc3)CC2)nc2c1c(=O)n(C)c(=O)n2C	17	-0.6	0.5	0.21	1	x	x	x	x
Cc1ccc(C(=O)Nc2cccc(C(=O)O)c2)cc1S(=O)(=O)N1CCCCC1	3	0	1.2	-3.4	-4	x	x	x	x
CCCN(C#N)c1nc(NCC)nc(NC(C)C)n1	9	0.66	-0.28	17*	7	-26	24080*	1560	4728*
N#Cc1c(-c2ccco2)cc(-c2ccc(F)cc2)nc1N	17	-0.13	0.48	9.9*	0	-18	16300*	2000	4008*
CCN(CC)CC(=O)Nc1ccc2c(c1)N(C(=O)CN(CC)CC)c1ccccc1CC2	x	x	x	x	x	-7	x	x	x
CC1CCCCN1C(=O)Cn1c(=O)n(C2CCCCC2)c(=O)c2ccccc21 (stereo unspecified)	22	x	x	x	2	-56	x	x	x
SMILES	HEK293 NFkB inh	M1 agonist	M1 antag	D1 mod	Jurkat viability	mHtt clearance	D1 PAM confirm	D1 ag no DA	Isoprot counter
Cn1c(=O)[nH]c(=O)c2c1nc(Br)n2CCCSc1nc2ccccc2o1	12	0.81	-0.58	6.7*	15	22	10016*	1580	3492*
O=C(O)Cn1cnc2ccccc2c1=O	x	x	x	x	x	-16	x	x	x
COc1ccccc1C1CC(c2ccc(C)cc2)Nc2ncnn21 (stereo unspecified)	19	-0.31	0.1	-0.045	4	19	x	x	x
O=C(CSc1nccc(=O)[nH]1)c1ccccc1Br	x	x	x	x	x	-125	x	x	x
CC(=O)n1c2ccccc2c2nc(NC(C)C)sc21	4	2.5	0.015	6.4*	-3	40	8636*	1696	3344*
CC(Oc1ccccc1)C(=O)Nc1ccc(S(=O)(=O)NCC2CCCO2)cc1 (stereo unspecified)	4	-0.22	-0.16	-0.17	7	-7	x	x	x
COc1ccc(-c2ccc(SCC(=O)Nc3cc(C)on3)nn2)cc1OC	20	-0.8	0.59	5.8*	4	15	23296*	1724	3844*
COc1ccccc1N1CCN(Cc2cccc(OC)c2OC)CC1	12	x	x	-5.3	6	x	x	x	x
CC(C)Cn1nc(NC(=O)C2CCCO2)c2cc3ccccc3nc21 (stereo unspecified)	19	-0.9	-1.5	12*	7	-14	16892*	x	3072*
CCOc1cc(-c2noc(CCC(=O)Nc3cccnc3)n2)ccc1OC	4	x	x	18*	11	x	17716*	1472	3168*
CCn1c(SCC(=O)N(Cc2ccccc2)C2CCS(=O)(=O)C2)nc2ccccc2c1=O (stereo unspecified)	18	-0.54	0.48	8.9*	-3	32	13696*	x	3240*
Cc1ccc(C)c(S(=O)(=O)C(C#N)c2nc3ccccc3nc2N2CCCC2)c1 (stereo unspecified)	0	-1	-0.21	-1.8	2	x	x	x	x
Cn1c(=O)[nH]c(=O)c2c1nc(N1CCCC1)n2CCCSc1nc2ccccc2o1	19	-0.99	-0.037	5.3*	x	x	17352*	2232	6260*
CCCn1c(SCC(=O)Nc2nnc(C)s2)nnc1-c1ccoc1C	11	-0.017	-0.083	0.22	-1	15	x	x	x
CCOC(=O)C1CCCN(c2c(N3CCN(c4ccccn4)CC3)c(=O)c2=O)C1 (stereo unspecified)	2	0.51	-0.45	0.13	1	x	x	x	x
CC1(C)Cc2nc(N3CCOCC3)c(C#N)cc2CO1	9	-0.12	0.41	2.8*	-6	x	9156*	x	2624

Screens as filed in PubChem.
